Laboratory results published in publication PMC8463510 (Acta Pharmaceutica Sinica. B, 2021).
≈ marks a conversion by molar mass, not a printed value.

Columns and labels:
[1] = Apparent solubility in vitro; type: physicochemical; details: thermodynamic from solid; for solubility at 2 h: 25 °C
[2] = Oral pharmacokinetics / bioavailability in rats; type: in vivo; details: male, Sprague-Dawley, rat, plasma, 4 mg/kg
Summary of the method: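 Male SD rats (250 ± 50 g), fasted 12 h with water, randomised to groups, n = 6. Test compound or its cyclodextrin/CD-MOF formulations were suspended in 0.5% CMC-Na and given orally at 4 mg/kg (as parent). Orbital blood was taken into heparin at 0–24 h, and plasma stored at −80 °C. Progesterone internal standard, acidified-acetonitrile precipitation, HPLC–MS/MS MRM positive ion (m/z 319.2 → 273.2). PK by […] analysis; mean ± SD.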

[3] = azilsartan loaded in CD-MOF; cited from earlier work
[4] = azilsartan loaded in CD-MOF, SD rats; cited from earlier work

solubility at 2 h ([1]; pH 1, simulated gastric fluid)	solubility at 2 h ([1]; pH 4.5, aqueous buffer)	solubility at 2 h ([1]; pH 6.8, aqueous buffer)	solubility ([1]; KOH solution, pH 11, aqueous buffer)	solubility at 2 h ([1]; distilled water, water)	AUC(0-t) [2]	Cmax [2]	Tmax [2]	Compound	apparent solubility, times of the API [3]	bioavailability, times that of API [4]
< 0.02 µg/mL	< 0.02 µg/mL	20.1 µg/mL (≈ 63 µM)	240 µg/mL (≈ 753 µM)	0.13 µg/mL (≈ 0.407 µM)	590 ng·h/mL	61 ± 39 ng/mL	3.01 h	C[C@@]12CC[C@@H]3[C@@](CC[C@H]4[C@@]3(C)CCC[C@@]4(C)C(=O)O)(CC1=O)C2 [STV, Isosteviol]	–	–
–	–	–	–	–	–	–	–	CCOc1nc2cccc(C(=O)O)c2n1Cc1ccc(-c2ccccc2-c2noc(=O)[nH]2)cc1 [azilsartan]	340 times	9.7 times
